Bioassay records deposited in PubChem by several laboratories.
The list is not random: actives were taken first. Their share in the collection is about 4%.
Exocytosis inh: LAMP-1 surface exposure blockers, TALL-104 cells – cell-based, flow cytometry, MLPCN library, primary screen | 360,000 tested, 0.66% active | inhibition, % at 10 µM | TALL-104 LAMP-1 surface exposure; cells stimulated with thapsigargin and PMA | AID 651702, 2012;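 active = inhibition above about 55%, limit read from the data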
Mdm2 MdmX PPI: inhibitors of human Mdm2-MdmX association, primary screen, cell-based, luminescence, split luciferase, SaOS-2, uHTS | 330,000 tested, 3% active | inhibition, % at 8 µM | Protein Mdm4 (Homo sapiens) + E3 ubiquitin-protein ligase Mdm2 (Homo sapiens), … | SaOS-2 split-luciferase Mdm2/MdmX complementation;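 active = inhibition of at least 50% at 8 µM in the primary screen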
UPR CHOP act: activators of apoptotic CHOP UPR arm, primary screen, cell-based, CHO-CHOP luciferase reporter, luminescence, uHTS | UPR activation; percent of tunicamycin response over DMSO baseline | activation, % at 10 µM | 330,000 tested, 0.34% active;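 active = at 10 µM dose, activation of 40% or more, normalized to positive control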
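Dosing – one dose, 10 µM in 0.5% DMSO · System – CHO-CHOP cells, stable luciferase reporter of PERK-eIF2a-CHOP signalling · Input – 500 cells/well · Control set – tunicamycin 10 µg/mL final as positive, DMSO-only wells as negative · Timing – 6 h compound treatment, 37 °C · Measure – % activation vs tunicamycin · Technique – luminescence read with Steady-Glo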
ABHD5 PLIN5 PPI: ABHD5-PLIN5 interaction inhibitors, primary screen, cell lysate, split luciferase complementation, luminescence | 360,000 tested, 0.78% active | AID 602281, 2012 | inhibition, % at 4 µM | Split G. princeps luciferase complementation, 4 h;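 active = inhibition above the mean inhibition across every tested compound plus 3 SD, cut at about 22% in these data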
XBP1 UPR activ: activators of adaptive XBP1 UPR arm, primary screen, cell-based, CHO-XBP1 luciferase reporter, luminescence, uHTS; activation, % at 20 µM; IRE1-XBP1 UPR activation; percent of tunicamycin response, DMSO as zero; AID 463104, 2010; 330,000 tested, 0.33% active;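 active = versus positive control, 20 µM dose yields 30% or more activation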
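incubation = overnight seeding at 37 °C, 6 h compound treatment at 37 °C | assay system = CHO-XBP1 cells stably carrying IRE1-XBP1-driven luciferase reporter | input = 1000 cells per well | detection = luciferase luminescence | dosing = single point, 20 µM final compound, 1% DMSO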
CHOP UPR conf: activators of apoptotic CHOP UPR arm, confirmation, cell-based, CHO-CHOP luciferase reporter, single concentration; activation, % at 10 µM; 1,000 tested, 64% active; AID 463112, 2010; shares compounds with UPR CHOP act; CHO-CHOP cells, CHOP-luciferase reporter luminescence; percent of tunicamycin response, DMSO as zero; in the data active = activation above about 33%
Of the large screens only hits and unclear results are named; the others gave an inactive call (follow-up assays come after a bar, where shown).

O=C(Nc1ccc(O)c(-c2nc3ccccc3s2)c1)c1cccs1	none
CN(C)c1ccc(CN(CC2CCCO2)C(=O)c2cc3ccccc3o2)cc1 (centres undefined)	none
O=C(NCCc1ccc(F)cc1)c1coc(=O)c(Br)c1	UPR CHOP act 125 | CHOP UPR conf 88
N#CC(C#N)=C1C=CC=CN1/C(=C\c1ccccc1)C(=O)c1cccs1	UPR CHOP act 122 | CHOP UPR conf 119
CC1=C(C(N)=O)C(c2ccccn2)n2nc(-c3ccccc3Cl)nc2N1 (centres undefined)	none (no result: Mdm2 MdmX PPI, UPR CHOP act, XBP1 UPR activ)
CCC(NC(=O)c1ccccc1Br)c1ccccc1 (centres undefined)	none
S=C1SCN(Cc2ccccn2)CN1Cc1ccco1	UPR CHOP act 102 | CHOP UPR conf 50
CC(=O)NCc1ccc(C(=O)CCl)cc1	UPR CHOP act 113 | CHOP UPR conf inactive
CCOc1cc(C2c3c(-c4ccccc4)n[nH]c3C(=O)N2c2ccc(C(=O)O)cc2)ccc1O (centres undefined)	UPR CHOP act 45 | CHOP UPR conf inactive
CC1(C)CC(=O)C2=C(C1)NC(=O)CC2c1cc(F)ccc1F (centres undefined)	none
CCCn1c(CN2CCN(C(=O)OCC)CC2)nc2cc(NC(=O)C(C)C)ccc21	UPR CHOP act 50 | CHOP UPR conf inactive
O=C(Cc1ccccc1)NCCSC1CCCCC1	none
CCOc1ccc(-n2c(-c3ccc(Br)cc3)c[n+]3c2CCCCC3)cc1	none
CCc1nccn1C(=O)c1cnn2c(C(F)F)cc(-c3ccccc3)nc12	none (no result: Exocytosis inh, ABHD5 PLIN5 PPI)
Cc1ccccc1-c1cc(C(=O)Nc2sc(C)c(C)c2C(N)=O)c2ccccc2n1	none
CN(C)CCCN(Cc1cc2cc3c(cc2[nH]c1=O)OCO3)C(=S)Nc1ccccc1	none
CCc1ccc(NC(=O)Nc2ccsc2C(=O)OC)cc1	none
CCOc1cc(/C=N\NC(=O)c2ccc(NC(=O)CC)cc2)ccc1OC(=O)c1ccccc1	UPR CHOP act 57 | CHOP UPR conf inactive
CC(C)(C)CC(=O)Nc1cc(S(=O)(=O)N2CCCCCC2)ccc1Cl	none
CC(=O)NCc1ccc(C(=O)CCl)s1	UPR CHOP act 64 | CHOP UPR conf inactive
CC(=O)N(C)Cc1ccc(C(=O)CCl)cc1	UPR CHOP act 94 | CHOP UPR conf inactive
COc1cccc(-c2nc(CS(=O)CC(=O)NCc3ccccc3)c(C)o2)c1 (centres undefined)	UPR CHOP act 69 | CHOP UPR conf inactive
O=C(Oc1ccccc1)N1CCOCC1	none
CCc1ccc(NC(=O)CSc2nnc(CNC(=O)c3ccc(OC)cc3)o2)cc1	none
N#CC1=C(N)OC2=C(CC/C2=C\c2ccccc2)C1c1ccccc1 (centres undefined)	UPR CHOP act 104 | CHOP UPR conf 180
CCOc1ccc(C(=O)OCC(=O)NCc2ccco2)cc1OCC	none
O=C(c1cc(=O)c2ccccc2o1)N1CCN(c2cccc(Cl)c2)CC1	none
CCN(CC)C(=O)c1ccc(/C=C/c2c[nH]c3ccccc23)[n+](C)c1	none
COCCN1CSC(=S)N(Cc2ccco2)C1	UPR CHOP act 91 | CHOP UPR conf 53
O=C(CSC(=S)N1CCCC1)c1cc(Br)cc(Br)c1O	UPR CHOP act 71 (no result: Exocytosis inh, ABHD5 PLIN5 PPI) | CHOP UPR conf 45
Fc1cccc(-c2cc3nc(-c4ccccc4)cc(N4CCC5(CC4)OCCO5)n3n2)c1	none
O=C(c1cn(-c2ccccc2)nc1-c1ccncc1)n1nnc2ccccc21	UPR CHOP act 99 | CHOP UPR conf inactive
CN(C)c1ncc(C2=C(Cl)C(=O)C(N3CCCC3)=C(Cl)C2=O)s1	UPR CHOP act 83 | CHOP UPR conf inactive
COC(=O)CSC1=C(C#N)C(=O)NC(c2ccccc2)S1 (centres undefined)	UPR CHOP act 88 | CHOP UPR conf inactive
Cc1ccc(SC(=O)c2c(C)noc2-c2cc(C)on2)cc1	UPR CHOP act 57 | CHOP UPR conf inactive
